This note sets out measurements from the array DNA melting data of Ke et al. (doi:10.1101/2024.01.08.574731).

Data set [1] in a line: melting temperature; fluorescence melt of hairpins on a sequencing array, two-state fit, raised by 9.35 °C to match UV melts. Conditions: sodium 0.088 M. The essentials: (§1)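 On a sequenced MiSeq flow cell, library hairpins with annealed Cy3 and quencher oligos were imaged for Cy3 fluorescence in 2.5 °C steps up to 60 °C, in 50 mM Na-HEPES pH 8.0, 25 mM NaCl. Normalisation used pre-quench Cy3 and control constructs. Bootstrapped two-state fits gave melting temperature and folding enthalpy, combined by inverse variance across four replicates and with fitted temperatures raised by 9.35 °C to match UV melts.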

A short description of data set [2]: folding enthalpy; higher = less favourable; fluorescence melt of hairpins on a sequencing array, two-state fit. Conditions: sodium 0.088 M. Put shortly: as §1

Consider GGAGATGGAAACATTTCC (((.(((....))).))), for which the Tm in data set [1] was 39.2 °C. The folding enthalpy in data set [2] is -32.9 kcal/mol.
Regarding GGAGATGGAAACGTTTCC (((.(.(....).).))), the Tm in data set [1] was found to be 32.9 °C. For the same sequence, in data set [2], the folding enthalpy is -16.5 kcal/mol.
As for GGAGCACCGAAAGGTTCC (((..(((....)))))), the Tm in data set [1] was found to be 30.2 °C. For the same sequence, the folding enthalpy in data set [2] was -11.3 kcal/mol.
Consider GGAGCAGCGAAAGCTTCC (((..(((....)))))), for which the Tm in data set [1] was determined as 30.8 °C. The folding enthalpy in data set [2] was -13.8 kcal/mol.
Regarding GGAGCCCGAAAGGGTCC (((.(((....)))))), the Tm in data set [1] came to 59.9 °C. Also, the folding enthalpy in data set [2] is -18.9 kcal/mol.
As to GGAGCCCGAAAGGGTTCC (((.(((....))).))), in data set [1], the Tm is 68.4 °C. In data set [2], the folding enthalpy is -25.7 kcal/mol.
On to GGAGCCGAAAGGCCCTCC ((((((....)))..))), for which, in data set [1], the Tm stood at 64.6 °C. Besides, the folding enthalpy in data set [2] was -12.8 kcal/mol.
The corresponding values for GGAGCCGAAAGGCCGTCC ((((((....)))..))) are 36.3 °C and -9.47 kcal/mol.
For GGAGCCGAAAGGCCTCC ((((((....))).))), the Tm in data set [1] was 54.5 °C. The folding enthalpy in data set [2] is -24.4 kcal/mol.
As to GGAGCCGGAAACGACCCC ((.(.((....)).).)), the Tm in data set [1] turned out to be 29.4 °C. Further, the folding enthalpy in data set [2] was -15.5 kcal/mol.
On to GGAGCGACGAAAGTCTCC (((..(((....)))))), for which the Tm in data set [1] turned out to be 36.6 °C. In data set [2], the folding enthalpy was -13.9 kcal/mol.
For GGAGCGCGAAAGCGTTCC (((.(((....))).))), the Tm in data set [1] stood at 67.6 °C. The folding enthalpy in data set [2] is -35 kcal/mol.
As to GGAGGACGAAAGTCATCC (((.(((....))).))), the Tm in data set [1] worked out at 61.4 °C. The folding enthalpy in data set [2] was -33.3 kcal/mol.
The corresponding values for GGAGGAGGAAACTCCCCC ((.((((....)))).)) are 41.8 °C and -17.6 kcal/mol.
The corresponding values for GGAGGCACGAAAGTGTCC (((..(((....)))))) are 41 °C and -12.6 kcal/mol.
The corresponding values for GGAGGCGAAAGCCAGTCC ((((((....)))..))) are 34.1 °C and -10.6 kcal/mol.
As for GGAGGCGAAAGCCCTTCC ((((((....)))..))), the Tm in data set [1] is 53.1 °C. For the same sequence, the folding enthalpy in data set [2] is -15.2 kcal/mol.
GGAGGCGAAAGCCGGTCC ((((((....)))..))): in data set [1], the Tm was determined as 43.3 °C. Besides, in data set [2], the folding enthalpy is -9.6 kcal/mol.
On to GGAGGCGGAAACACCCCC ((.((.(....).)).)), for which the Tm in data set [1] came to 26.6 °C. The folding enthalpy in data set [2] is -12.8 kcal/mol.
For GGAGGGAAACCTCC (((((....))))), in data set [1], the Tm amounted to 54.7 °C. In addition, the folding enthalpy in data set [2] was -26.3 kcal/mol.
Take GGAGGGCGAAAGCCTTCC (((.(((....))).))): in data set [1], the Tm was determined as 61.9 °C. Besides, in data set [2], the folding enthalpy was -24.9 kcal/mol.
For the sequence GGAGGTCGAAAGACATCC (((.(((....))).))), in data set [1], the Tm was found to be 57.5 °C. Moreover, the folding enthalpy in data set [2] was -38.7 kcal/mol.
For GGAGGTCGAAAGACTTCC (((.(((....))).))), the Tm in data set [1] came out at 53.5 °C. Moreover, the folding enthalpy in data set [2] was -37.5 kcal/mol.
The corresponding values for GGAGTACGAAAGTATCC (((.(((....)))))) are 38.5 °C and -22.7 kcal/mol.
Regarding GGAGTACGAAAGTATTCC (((.(((....))).))), the Tm in data set [1] came to 49.2 °C. Moreover, the folding enthalpy in data set [2] is -33.1 kcal/mol.
With GGAGTAGAAATACTCC ((((((....)))))), in data set [1], the Tm was 52 °C. Also, the folding enthalpy in data set [2] was -32.6 kcal/mol.
GGAGTAGGAAACTACTCC (((((((....))))))): the Tm in data set [1] was 59 °C. Moreover, the folding enthalpy in data set [2] was -46.4 kcal/mol.
With GGAGTCCGAAAGGATCC (((.(((....)))))), in data set [1], the Tm stood at 47.8 °C. For the same sequence, the folding enthalpy in data set [2] was -21.6 kcal/mol.
For the sequence GGAGTCCGAAAGGATTCC (((.(((....))).))), in data set [1], the Tm was 55.7 °C. The folding enthalpy in data set [2] was -47.8 kcal/mol.
As for GGAGTCGAAAGACATCC ((((((....))).))), the Tm in data set [1] stood at 42.8 °C. The folding enthalpy in data set [2] is -18.2 kcal/mol.
